From ChEMBL document CHEMBL4346663, “N-Cinnamoylanthranilates as human TRPA1 modulators: Structure-activity relationships and channel binding sites” (Eur J Med Chem, 2019)
Activity calls are given as the source filed them. No cut-off for these calls is given here.

How the values were obtained:
Type in all cases: cell-based
[1] = system: Transient receptor potential cation channel subfamily A member 1 (Homo sapiens), O75762 [F944A]; assay: Agonist activity at human TRPA1 Phe944Ala mutant expressed in HEK293 cells assessed as Ca2+ influx at 100 uM by fluorescence assay
Transient receptor potential cation channel subfamily A member 1 (Homo sapiens), O75762 [F944A], sequence (O75762 whole entry F944A): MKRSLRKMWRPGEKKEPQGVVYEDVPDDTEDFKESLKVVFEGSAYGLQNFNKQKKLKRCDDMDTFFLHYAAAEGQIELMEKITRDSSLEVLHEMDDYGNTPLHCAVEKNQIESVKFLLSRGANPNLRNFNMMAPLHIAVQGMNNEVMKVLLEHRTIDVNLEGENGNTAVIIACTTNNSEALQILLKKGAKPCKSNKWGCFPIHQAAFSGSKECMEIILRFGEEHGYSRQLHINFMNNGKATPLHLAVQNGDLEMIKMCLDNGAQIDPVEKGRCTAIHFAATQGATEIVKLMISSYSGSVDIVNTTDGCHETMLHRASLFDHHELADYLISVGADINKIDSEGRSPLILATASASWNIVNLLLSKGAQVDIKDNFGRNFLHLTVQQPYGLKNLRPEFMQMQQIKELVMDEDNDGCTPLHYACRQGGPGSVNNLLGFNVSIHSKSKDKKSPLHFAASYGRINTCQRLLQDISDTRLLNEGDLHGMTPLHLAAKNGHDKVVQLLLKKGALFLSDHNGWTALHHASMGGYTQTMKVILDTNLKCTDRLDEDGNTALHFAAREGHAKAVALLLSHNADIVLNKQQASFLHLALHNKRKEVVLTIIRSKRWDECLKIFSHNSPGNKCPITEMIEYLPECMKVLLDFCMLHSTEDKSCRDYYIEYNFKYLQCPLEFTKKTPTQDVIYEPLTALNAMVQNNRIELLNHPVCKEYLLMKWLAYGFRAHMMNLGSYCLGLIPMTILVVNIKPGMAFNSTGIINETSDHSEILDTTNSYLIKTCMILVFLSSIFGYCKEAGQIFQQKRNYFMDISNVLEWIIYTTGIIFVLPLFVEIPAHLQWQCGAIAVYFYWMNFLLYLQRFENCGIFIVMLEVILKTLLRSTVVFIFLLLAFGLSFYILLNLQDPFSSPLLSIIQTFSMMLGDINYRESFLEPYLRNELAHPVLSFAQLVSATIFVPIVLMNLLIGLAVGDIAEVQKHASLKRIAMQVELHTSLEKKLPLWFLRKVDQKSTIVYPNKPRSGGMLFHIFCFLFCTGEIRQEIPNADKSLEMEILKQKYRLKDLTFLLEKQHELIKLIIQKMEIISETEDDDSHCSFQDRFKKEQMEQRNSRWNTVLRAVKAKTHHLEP
How it was run: (§1)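 HEK293 cells stably expressing hTRPA1 point mutants, made by FuGENE 6 transfection, G418 (0.5 mg ml-1) selection and single-cell cloning, grown in DMEM with 25 mM HEPES, 10% FBS and geneticin. Ca2+ influx was read by Fluo dye fluorescence at room temperature, with calcimycin added at the end. Response was ΔRFU as % of calcimycin, with the DMSO vehicle subtracted.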

[2] = biological target: T1, Transient receptor potential cation channel subfamily A member 1 (Homo sapiens, UniProt O75762); assay: Agonist activity at human TRPA1 expressed in HEK293 cells assessed as increase in calcium influx by Fluo-4-AM dye based fluorescence assay; conditions: read-out: EC50
T1 sequence (O75762 whole entry): as the sequence (O75762 whole entry F944A) above, with A944F counted along it
How it was run: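 Stably transfected hTRPA1- or hTRPM8-HEK293 cells on poly-D-lysine plates for 48 h, loaded with Fluo-4AM (2 µM, 45 min, dark, room temperature), in isotonic HEPES buffer pH 7.4. FlexStation 240 s run: 20 s baseline, compound added, calcimycin added at 180 s. ΔRFU expressed as % calcimycin, DMSO-subtracted. Screening N = 3. Dose-response curves fitted for logEC50 (N = 3 in duplicate or triplicate).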

[3] = biological target: T1, Transient receptor potential cation channel subfamily A member 1; assay: Agonist activity at human TRPA1 expressed in HEK293 assessed as increase in calcium influx by […]
[4] = system: Transient receptor potential cation channel subfamily A member 1 (Homo sapiens), O75762 [F909A]; assay: Agonist activity at human TRPA1 Phe909Ala mutant expressed in HEK293 cells assessed as Ca2+ influx at 100 uM by fluorescence assay; how it was run: as §1
Transient receptor potential cation channel subfamily A member 1 (Homo sapiens), O75762 [F909A], sequence (O75762 whole entry F909A): as the sequence (O75762 whole entry F944A) above, with F909A, A944F counted along it

[5] = system: Transient receptor potential cation channel subfamily A member 1 (Homo sapiens), O75762 [F909A]; assay: Agonist activity at human TRPA1 Phe909Ala mutant expressed in HEK293 cells assessed as Ca2+ influx […] fluorescence assay
How it was run: (§2)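 HEK293 cells stably expressing hTRPA1 point mutants (C621A, F909A or F944A), single-cell cloned under G418 selection. Cells plated on poly-D-lysine for 48 h, loaded with Fluo-4AM 2 µM for 45 min at room temperature. FlexStation read (ex 485/em 538 nm): 20 s baseline, compound added, calcimycin added at 180 s. Response expressed as % calcimycin from ΔRFU, vehicle-subtracted, and compared with wild-type hTRPA1 cells.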

[6] = system: Transient receptor potential cation channel subfamily A member 1 (Homo sapiens), O75762 [C621A]; assay: Agonist activity at human TRPA1 […] mutant expressed in HEK293 cells assessed as Ca2+ influx […] by fluorescence assay; how it was run: as §2
Transient receptor potential cation channel subfamily A member 1 (Homo sapiens), O75762 [C621A], sequence (O75762 whole entry C621A): as the sequence (O75762 whole entry F944A) above, with C621A, A944F counted along it

[7] = system: Transient receptor potential cation channel subfamily A member 1 (Homo sapiens), O75762 [F944A]; assay: Agonist activity at human TRPA1 Phe944Ala mutant expressed in HEK293 cells assessed as Ca2+ influx […] by fluorescence assay; how it was run: as §2
[8] = biological target: T1, Transient receptor potential cation channel subfamily A member 1; assay: Agonist activity at human TRPA1 expressed in CHO cells assessed as increase in calcium influx by Fluo-4-AM dye based fluorescence assay
[9] = system: Transient receptor potential cation channel subfamily A member 1 (Homo sapiens), O75762 [F909A]; assay: Agonist activity at human TRPA1 Phe909Ala mutant expressed in HEK293 cells assessed as Ca2+ influx at 1 uM by fluorescence assay; how it was run: as §2
[10] = system: Transient receptor potential cation channel subfamily A member 1 (Homo sapiens), O75762 [C621A]; assay: Agonist activity at human TRPA1 […] mutant expressed in HEK293 cells assessed as Ca2+ influx at 1 uM by fluorescence assay
[11] = biological target: T1, Transient receptor potential cation channel subfamily A member 1; assay: Agonist activity at human TRPA1 expressed in HEK293 cells assessed as increase in calcium influx by Fluo-3/acetoxymethyl ester dye based FLIPR analysis
[12] = biological target: T1, Transient receptor potential cation channel subfamily A member 1; assay: Agonist activity at human TRPA1 expressed in HEK293 cells assessed as increase in calcium influx by FLIPR analysis
How it was run: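 Stably transfected hTRPA1-HEK293 cells plated on poly-D-lysine at 12500 cells per well, grown 48 h, loaded with 2 µM Fluo-4AM for 45 min in the dark at room temperature. Assayed in isotonic HEPES buffer (pH 7.4) on a plate reader, ex 485/em 538 nm. Compound added at 20 s, calcimycin at 180 s. ΔRFU taken as % calcimycin after DMSO subtraction. Three independent experiments.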

[13] = system: Transient receptor potential cation channel subfamily A member 1 (Homo sapiens), O75762 [F909A]; assay: Agonist activity at human TRPA1 Phe909Ala mutant expressed in HEK293 cells assessed as Ca2+ influx at 30 uM by fluorescence assay; how it was run: as §2
[14] = biological target: Transient receptor potential cation channel subfamily A member 1 (Mus musculus, UniProt Q8BLA8); assay: Agonist activity at mouse TRPA1 expressed in CHO cells assessed as increase in calcium influx by Fluo-3 based FLIPR analysis
Transient receptor potential cation channel subfamily A member 1 (Mus musculus, UniProt Q8BLA8), sequence (Q8BLA8 whole entry): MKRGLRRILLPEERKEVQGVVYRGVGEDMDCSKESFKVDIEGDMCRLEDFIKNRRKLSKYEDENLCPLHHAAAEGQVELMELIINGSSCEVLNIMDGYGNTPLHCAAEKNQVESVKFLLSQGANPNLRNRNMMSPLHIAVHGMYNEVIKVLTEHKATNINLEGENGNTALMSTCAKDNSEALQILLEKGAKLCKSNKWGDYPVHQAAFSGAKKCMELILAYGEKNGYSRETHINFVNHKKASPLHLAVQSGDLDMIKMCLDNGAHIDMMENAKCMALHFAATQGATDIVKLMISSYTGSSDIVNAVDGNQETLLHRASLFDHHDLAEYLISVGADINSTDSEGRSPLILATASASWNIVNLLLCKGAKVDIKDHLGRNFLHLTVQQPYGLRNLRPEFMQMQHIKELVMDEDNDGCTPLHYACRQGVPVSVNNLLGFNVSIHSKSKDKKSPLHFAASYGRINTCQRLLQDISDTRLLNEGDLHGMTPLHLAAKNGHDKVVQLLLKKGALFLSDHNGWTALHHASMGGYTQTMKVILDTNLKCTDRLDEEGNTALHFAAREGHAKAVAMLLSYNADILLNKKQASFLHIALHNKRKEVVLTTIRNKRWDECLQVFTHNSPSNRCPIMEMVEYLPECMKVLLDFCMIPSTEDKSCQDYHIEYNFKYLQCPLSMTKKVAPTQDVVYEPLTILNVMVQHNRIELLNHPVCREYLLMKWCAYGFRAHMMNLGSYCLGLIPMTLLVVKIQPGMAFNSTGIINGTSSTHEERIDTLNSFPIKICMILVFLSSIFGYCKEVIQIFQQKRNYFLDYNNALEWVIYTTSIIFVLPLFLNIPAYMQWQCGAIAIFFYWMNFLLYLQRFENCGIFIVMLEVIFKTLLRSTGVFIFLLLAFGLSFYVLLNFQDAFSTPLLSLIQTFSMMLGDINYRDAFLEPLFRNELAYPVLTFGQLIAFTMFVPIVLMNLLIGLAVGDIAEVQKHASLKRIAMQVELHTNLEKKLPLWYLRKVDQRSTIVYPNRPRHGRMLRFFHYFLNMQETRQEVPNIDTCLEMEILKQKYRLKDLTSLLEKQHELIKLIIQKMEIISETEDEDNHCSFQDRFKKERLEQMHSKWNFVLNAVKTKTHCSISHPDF

[15] = system: Transient receptor potential cation channel subfamily A member 1 (Homo sapiens), O75762 [F944A]; assay: Agonist activity at human TRPA1 Phe944Ala mutant expressed in HEK293 cells assessed as Ca2+ influx at 30 uM by fluorescence assay; how it was run: as §2
[16] = biological target: T1, Transient receptor potential cation channel subfamily A member 1; assay: Agonist activity at human TRPA1 expressed in HEK293 cells assessed as increase in calcium influx by Calcium-5 dye based fluorescence assay

`C=CCc1ccc(O)c(OC)c1` [EUGENOL] was tested. Which Activity [1] did it give?
Its Activity is “inactive”.

What about the EC50 [2] of the same molecule?
Its EC50 is 168 µM.

What about the EC50 [3] of the same molecule?
Its EC50 is 261 µM.

What about the Activity [4] of the same molecule?
Its Activity is “Active”.

How did the Activity [5] turn out when `CCCN(CCC)S(=O)(=O)c1ccc(C(=O)O)cc1` [PROBENECID] was run?
The Activity was “Active”.

And the Activity [6]?
Its Activity is “inactive”.

What about the Activity [7] of the same molecule?
The Activity was “inactive”.

And the EC50 [8]?
Its EC50 is 4200 µM.

Which results are given for `CC(C)=CCC/C(C)=C/CC/C(C)=C/CSc1ccccc1C(=O)O` [SALIRASIB]?
Activity [9]: Active; Activity [10]: inactive; EC50 [11]: 7 µM; EC50 [2]: 0.8 µM

How did the Activity [9] turn out when `O=C(O)c1cc([N+](=O)[O-])ccc1NCCCc1ccccc1` [5-NITRO-2-PHENYLPROPYLAMINOBENZOIC ACID [NPPB]] was run?
Its Activity is “Active”.

What about the EC50 [12] of the same molecule?
The EC50 was 0.32 µM.

What about the Activity [10] of the same molecule?
Its Activity is “inactive”.

And the EC50 [2]?
The EC50 was 0.6 µM.

What does the source list for `O=C/C=C/c1ccccc1`?
Activity [13]: Active; EC50 [14]: 61 µM; EC50 [2]: 9 µM

For `CC(Cc1ccc(O)c(O)c1)C(C)Cc1ccc(O)c(O)c1` (stereo not drawn) [NORDIHYDROGUAIARETIC ACID], which Activity [13] is on record?
Its Activity is “Active”.

What about the Activity [15] of the same molecule?
The Activity was “inactive”.

What about the EC50 [16] of the same molecule?
The EC50 was 4.9 µM.

And the EC50 [2]?
Its EC50 is 35 µM.
